Source: ChEMBL document CHEMBL3098050, “Stereoselective total synthesis of a novel regiomer of herbarumin I and its cytotoxic and antimicrobial activities” (Bioorg Med Chem Lett, 2014)
pIC50: −log10 of the molar value. Values after ≈ are worked out from the molar mass of the structure shown.

Tests used:
Staphylococcus aureus = test: Antimicrobial activity against Staphylococcus aureus MTCC 96 after 18 hrs by microtitre broth dilution method; type: functional; conditions: MTCC 96, 18 h
In short: (§1)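 Microtiter broth dilution; MIC per pathogen taken from four individual observations; ciprofloxacin as bacterial positive control.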

MDA-MB-231 = test: Cytotoxicity against human MDA-MB-231 cells by MTT assay; type: functional, cell-based
In short: (§2)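 MTT read-out (Mosmann method); absorbance dose–response curves plotted and IC50 calculated from them; each cell line's value is the mean of two independent experiments; doxorubicin as positive control.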

COLO 205 = test: Cytotoxicity against human COLO205 cells by MTT assay; type: functional, cell-based; in short: as §2
A549 = test: Cytotoxicity against human A549 cells by MTT assay; type: functional, cell-based; in short: as §2
DU-145 = test: Cytotoxicity against human DU145 cells by MTT assay; type: functional, cell-based; in short: as §2
Bacillus subtilis = test: Antimicrobial activity against Bacillus subtilis MTCC 121 after 18 hrs by microtitre broth dilution method; type: functional; conditions: MTCC 121, 18 h; in short: as §1
HepG2 = test: Cytotoxicity against human HepG2 cells by MTT assay; type: functional, cell-based; in short: as §2
Raoultella planticola = test: Antimicrobial activity against Klebsiella planticola MTCC 530 after 18 hrs by microtitre broth dilution method; type: functional; conditions: MTCC 530, 18 h; in short: as §1
Pseudomonas aeruginosa = test: microbe, parasite or virus in culture; conditions: MTCC 2453, 18 h
Escherichia coli = test: microbe, parasite or virus in culture; conditions: MTCC 739, 18 h

Compound | MIC (Staphylococcus aureus) [µg/mL] | pIC50 (MDA-MB-231) | pIC50 (COLO 205) | pIC50 (A549) | pIC50 (DU-145) | MIC (Bacillus subtilis) [µg/mL] | pIC50 (HepG2) | MIC (Raoultella planticola) [µg/mL] | MIC (Pseudomonas aeruginosa) [µg/mL] | MIC (Escherichia coli) [µg/mL]
CCC[C@H]1OC(=O)[C@H](O)CC/C=C/C[C@@H]1O | 7.8 (≈ 34.2 µM) | 5.21 | 5.29 | 5.09 | 5.05 | 15.6 (≈ 68.3 µM) | 5.04 | 15.6 (≈ 68.3 µM) |  | 
O=C(O)c1cn(C2CC2)c2cc(N3CCNCC3)c(F)cc2c1=O [CIPROFLOXACIN] | 0.9 (≈ 2.72 µM) |  |  |  |  | 0.9 (≈ 2.72 µM) |  | 0.9 (≈ 2.72 µM) | 0.9 (≈ 2.72 µM) | 0.9 (≈ 2.72 µM)
COc1cccc2c1C(=O)c1c(O)c3c(c(O)c1C2=O)C[C@@](O)(C(=O)CO)C[C@@H]3O[C@H]1C[C@H](N)[C@H](O)[C@H](C)O1 [DOXORUBICIN] |  |  | 6.30 |  | 6.22 |  |  |  |  | 
